ChEMBL document CHEMBL2380276, “Synthesis and antiproliferative evaluation of piperazine-1-carbothiohydrazide derivatives of indolin-2-one” (Bioorg Med Chem Lett, 2013)

What was measured:
Format in all cases: functional, cell-based
[1] = test system: A549; assay: Cytotoxicity against human A549 cells assessed as growth inhibition after 72 hrs by MTT assay; conditions: A549, 72 h
Summary of the method: (§1)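 MTT proliferation assay; cells exposed 72 h, first screened at 100 μM with ≥50% inhibition versus vehicle-treated cells counted active; active compounds then tested at various concentrations to derive IC50 (concentration giving 50% proliferation inhibition). Sunitinib positive control. Means ± SD of three separate experiments.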

[2] = test system: MCF7; assay: Cytotoxicity against human MCF7 cells assessed as growth inhibition after 72 hrs by MTT assay; conditions: MCF7, 72 h; summary of the method: as §1
[3] = test system: HCT-116; assay: Cytotoxicity against human HCT116 cells assessed as growth inhibition after 72 hrs by MTT assay; conditions: HCT-116, 72 h; summary of the method: as §1

In the case of O=C1Nc2ccccc2/C1=N/NC(=S)N1CCN(c2ccccc2)CC1, the IC50 [1] is reported as 18.6 µM, the IC50 [2] is reported as 24.9 µM and the IC50 [3] is reported as 11.1 µM.
Compound O=C1Nc2ccc(Cl)cc2/C1=N/NC(=S)N1CCN(c2ccc([N+](=O)[O-])cc2)CC1 has an IC50 [1] of 11.8 µM, an IC50 [2] of 20.9 µM and an IC50 [3] of 12 µM.
O=C1Nc2ccc(Cl)cc2/C1=N/NC(=S)N1CCN(c2ccc(Cl)cc2)CC1 was tested, and the IC50 [1] was 8.18 µM, the IC50 [2] was 13.1 µM and the IC50 [3] was 5.39 µM.
Work on O=C1Nc2ccc(Cl)cc2/C1=N/NC(=S)N1CCN(c2ccccc2)CC1 yielded an IC50 [1] of 7.34 µM, an IC50 [2] of 10.4 µM and an IC50 [3] of 3.49 µM.
With COc1ccc(N2CCN(C(=S)N/N=C3\C(=O)Nc4ccc(Cl)cc43)CC2)cc1 the IC50 [1] was 7.68 µM, the IC50 [2] was 13.8 µM and the IC50 [3] was 7.74 µM.
In the case of O=C1Nc2cc(Cl)ccc2/C1=N/NC(=S)N1CCN(c2ccccc2)CC1, the IC50 [1] is reported as 27.7 µM, the IC50 [2] is reported as 23 µM and the IC50 [3] is reported as 17.9 µM.
With O=C1Nc2ccc(Cl)cc2/C1=N/NC(=S)N1CCN(c2ccc(F)cc2)CC1 the IC50 [1] was 8.9 µM, the IC50 [2] was 12.3 µM and the IC50 [3] was 6.35 µM.
O=C1Nc2ccc(Br)cc2/C1=N/NC(=S)N1CCN(c2ccccc2)CC1 was tested, and the IC50 [1] was 12.2 µM, the IC50 [2] was 20.5 µM and the IC50 [3] was 10.4 µM.
O=C1Nc2ccccc2/C1=N/NC(=S)Nc1ccccc1 was tested, and the IC50 [1] was over 100 µM, the IC50 [2] was over 100 µM and the IC50 [3] was over 100 µM.
O=C1Nc2cc(Br)ccc2/C1=N/NC(=S)N1CCN(c2ccccc2)CC1 showed an IC50 [1] of 15.8 µM, an IC50 [2] of 19.7 µM and an IC50 [3] of 14.5 µM.
O=C1Nc2ccc(Cl)cc2/C1=N/NC(=S)N1CCN(c2ccccc2[N+](=O)[O-])CC1 gave an IC50 [1] of 5.58 µM, an IC50 [2] of 7.49 µM and an IC50 [3] of 4.57 µM.
O=C1Nc2ccc(Cl)cc2/C1=N/NC(=S)Nc1ccccc1 was tested, and the IC50 [1] was 33.1 µM, the IC50 [2] was 35 µM and the IC50 [3] was 30.8 µM.
Compound Cc1ccccc1N1CCN(C(=S)N/N=C2\C(=O)Nc3ccc(Cl)cc32)CC1 has an IC50 [1] of 6.52 µM, an IC50 [2] of 10.9 µM and an IC50 [3] of 4.91 µM.
O=C1Nc2cccc(Br)c2/C1=N/NC(=S)N1CCN(c2ccccc2)CC1 showed an IC50 [1] of 54 µM, an IC50 [2] of 40.7 µM and an IC50 [3] of 33.6 µM.
With O=C1Nc2c(Br)cc(Br)cc2/C1=N/NC(=S)N1CCN(c2ccccc2)CC1 the IC50 [1] was 6.11 µM, the IC50 [2] was 11.6 µM and the IC50 [3] was 6.32 µM.
O=C1Nc2cccc(Cl)c2/C1=N/NC(=S)N1CCN(c2ccccc2)CC1 showed an IC50 [1] of 55.9 µM, an IC50 [2] of 52.1 µM and an IC50 [3] of 42.1 µM.
In the case of O=C1Nc2ccc(Cl)cc2/C1=N/NC(=S)N1CCN(c2ccccc2F)CC1, the IC50 [1] is reported as 10.5 µM, the IC50 [2] is reported as 15.2 µM and the IC50 [3] is reported as 8.29 µM.
Work on Cc1ccc(N2CCN(C(=S)N/N=C3\C(=O)Nc4ccc(Cl)cc43)CC2)cc1 yielded an IC50 [1] of 10.1 µM, an IC50 [2] of 17.1 µM and an IC50 [3] of 6.39 µM.
Compound CCN(CC)CCNC(=O)c1c(C)[nH]c(/C=C2\C(=O)Nc3ccc(F)cc32)c1C [SUNITINIB] has an IC50 [1] of 2.44 µM, an IC50 [2] of 6.29 µM and an IC50 [3] of 4.71 µM.
For O=C1Nc2ccc(Cl)cc2/C1=N/NC(=S)N1CCN(c2ccccc2Cl)CC1, the IC50 [1] was 7.92 µM, the IC50 [2] was 11.7 µM and the IC50 [3] was 4.91 µM.
For Cc1ccc(NC(=S)N/N=C2\C(=O)Nc3ccc(Cl)cc32)c(C)c1, the IC50 [1] was over 100 µM, the IC50 [2] was over 100 µM and the IC50 [3] was over 100 µM.
In the case of Cc1ccc2c(c1)/C(=N/NC(=S)N1CCN(c3ccccc3)CC1)C(=O)N2, the IC50 [1] is reported as 9.88 µM, the IC50 [2] is reported as 14.9 µM and the IC50 [3] is reported as 9.48 µM.
O=C1Nc2ccc(F)cc2/C1=N/NC(=S)N1CCN(c2ccccc2)CC1 was tested, and the IC50 [1] was 20.7 µM, the IC50 [2] was 24.3 µM and the IC50 [3] was 12.3 µM.
Compound Cc1ccc(N2CCN(C(=S)N/N=C3\C(=O)Nc4ccc(Cl)cc43)CC2)c(C)c1 has an IC50 [1] of 3.59 µM, an IC50 [2] of 10.8 µM and an IC50 [3] of 7.18 µM.
Compound COc1ccc2c(c1)/C(=N/NC(=S)N1CCN(c3ccccc3)CC1)C(=O)N2 has an IC50 [1] of 7.52 µM, an IC50 [2] of 14.4 µM and an IC50 [3] of 9.53 µM.
Work on O=C1Nc2ccc(Cl)cc2/C1=N/NC(=S)N1CCN(c2ccc(F)cc2F)CC1 yielded an IC50 [1] of 11.4 µM, an IC50 [2] of 20.1 µM and an IC50 [3] of 5.89 µM.
O=C1Nc2ccc([N+](=O)[O-])cc2/C1=N/NC(=S)N1CCN(c2ccccc2)CC1 was tested, and the IC50 [1] was 17.9 µM, the IC50 [2] was 23.3 µM and the IC50 [3] was 15.1 µM.
Work on O=C1Nc2ccc(Cl)cc2/C1=N/NC(=S)N1CCN(c2ccc(Cl)c(Cl)c2)CC1 yielded an IC50 [1] of 7.95 µM, an IC50 [2] of 10.8 µM and an IC50 [3] of 5.82 µM.
